Screening data (PubChem BioAssay)
Hits are enriched below; roughly 4% of the tested compounds scored in any of these assays.
MT stabilizer: microtubule stabilizers in HeLa cells; HeLa tubulin immunostaining HCS, 24 h; share of cells brighter than vehicle mean+2SD; % tubulin-high responders, % at 10 µM; 200,000 compounds, 0.83% hits;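 active = plate Z-score above 3 for both tubulin-high and condensed-nucleus cell shares, with cell loss under 80%, at 10 µM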;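 note: anti alpha tubulin signal scored within the nucleus-defined area of each cell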
bCat nuc transl: beta-catenin nuclear translocation modulation; AID 1665; 190,000 compounds, 0.3% hits; HeLa beta-catenin nuclear translocation, immunofluorescence imaging; nuclear translocation activity, % at 5 µM;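 active = nuclear translocation activity above 50% at 5 µM, with a well cell count of 50 or more; inconclusive = wells under 50 cells across six images, flagged as toxic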;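 note: per-cell ratio of nuclear to cytoplasmic median beta-catenin stain intensity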
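assay system = human HeLa cells, endogenous beta-catenin | times = compound treatment 24 h, 37°C, 5% CO2 | detection = Anti-beta-catenin immunofluorescence on PFA-fixed, Triton-permeabilized cells, DAPI nuclei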
WT yeast gro inh: growth inhibition of WT yeast, mitochondrial fusion screen. mitochondrial fusion phenotypic screen, WT strain. inhibition, % at 10 µM. 190,000 compounds, 2.1% hits; in the data active = inhibition above about 58%; tested in S. cerevisiae
Pf gametocyte: P. falciparum stage V gametocyte viability inhibition; P. falciparum stage V gametocytes, ATP luminescence, 24 h; 150,000 compounds, 0.065% hits; inhibition, % at 10.9 µM;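 active = inhibition above the mean plus 3 SD of compounds within the control limits, set per campaign, cut at about 38% in these data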
Cl transport mod: modulators of human KCC2 chloride dependent transport; Q9H2X9; KCC2 cells, thallium flux FluoZin-2 fluorescence; B-score of Tl+ flux slope (higher = more flux/activation; lower = inhibition) at 10 µM; 190,000 compounds, 2.2% hits;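 active = thallium flux slope and its plate-corrected score both differing from the plate sample mean at a set confidence after two filtering rounds, in either direction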;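 note: slope of fluorescence scaled to starting intensity during 10 to 20 s after thallium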
Target sequence (Q9H2X9 whole entry, looked up): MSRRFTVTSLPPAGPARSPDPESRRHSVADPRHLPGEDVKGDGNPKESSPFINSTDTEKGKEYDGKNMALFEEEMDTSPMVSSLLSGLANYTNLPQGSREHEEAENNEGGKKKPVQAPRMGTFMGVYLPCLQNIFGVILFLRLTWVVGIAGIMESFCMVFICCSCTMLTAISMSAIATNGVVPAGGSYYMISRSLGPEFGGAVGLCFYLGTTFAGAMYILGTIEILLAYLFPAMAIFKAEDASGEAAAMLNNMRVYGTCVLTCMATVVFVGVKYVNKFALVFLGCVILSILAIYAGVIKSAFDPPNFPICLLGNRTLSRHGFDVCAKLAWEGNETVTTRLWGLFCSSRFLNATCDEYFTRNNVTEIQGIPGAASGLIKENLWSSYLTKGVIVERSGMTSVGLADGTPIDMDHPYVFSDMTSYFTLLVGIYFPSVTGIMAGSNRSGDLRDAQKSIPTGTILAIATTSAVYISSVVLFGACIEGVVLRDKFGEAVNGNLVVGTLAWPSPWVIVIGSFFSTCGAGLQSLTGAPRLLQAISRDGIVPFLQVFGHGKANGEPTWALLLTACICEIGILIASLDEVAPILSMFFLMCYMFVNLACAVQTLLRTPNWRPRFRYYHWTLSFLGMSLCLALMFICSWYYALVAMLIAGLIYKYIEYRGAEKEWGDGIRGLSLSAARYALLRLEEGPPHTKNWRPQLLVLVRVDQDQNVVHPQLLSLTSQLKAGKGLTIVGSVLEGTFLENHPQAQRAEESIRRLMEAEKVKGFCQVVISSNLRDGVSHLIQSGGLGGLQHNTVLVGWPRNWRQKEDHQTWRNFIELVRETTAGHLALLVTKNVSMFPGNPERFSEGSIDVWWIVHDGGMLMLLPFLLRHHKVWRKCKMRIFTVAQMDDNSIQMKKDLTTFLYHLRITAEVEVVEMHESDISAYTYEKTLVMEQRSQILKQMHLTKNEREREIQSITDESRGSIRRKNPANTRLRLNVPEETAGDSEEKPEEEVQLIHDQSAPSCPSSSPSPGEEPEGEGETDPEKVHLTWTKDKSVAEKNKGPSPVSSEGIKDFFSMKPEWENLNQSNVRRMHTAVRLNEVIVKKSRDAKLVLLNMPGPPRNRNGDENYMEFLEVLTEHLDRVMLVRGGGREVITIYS
KCC2 sec1: confirmation of human KCC2 transport modulators. shares compounds with Cl transport mod. HEK293-KCC2, thallium flux, FluoZin2 fluorescence; active compounds read high. normalised thallium flux (F/F0 slope) at 10 µM. 3,700 compounds, 15% hits;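 active = thallium flux slope above the same plate's solvent-only control mean plus 3 SD; inconclusive = the two replicate wells disagree; inactive = no significant difference from solvent-only control wells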
KCC2 bumet counter: thallium flux persisting under bumetanide in KCC2 cells, counter-screen secondary assay; shares compounds with Cl transport mod; HEK293-KCC2 + bumetanide/ouabain, thallium flux FluoZin2; active compounds read high; normalized thallium flux at 10 µM; 3,700 compounds, 49% hits; AID 1714;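 active = thallium entry rate above the same plate's blocked-transporter control wells by more than 3 SD; inconclusive = the two repeat wells disagree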;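 note: raw slope of fluorescence over initial fluorescence between 10 and 20 s after thallium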
KCC2 sec2: KCC2 (human) modulation, second secondary assay | normalized thallium flux at 10 µM | HEK293-KCC2, thallium flux FluoZin2 fluorescence; actives lie on both sides; F/F0 rise rate, 10–20 s post-thallium | shares compounds with Cl transport mod | 3,700 compounds, 23% hits;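 active = thallium flux slope more than 3 SD above or below the plate's solvent-only control mean, mostly below; inconclusive = the two repeat wells disagreed; inactive = no significant shift from solvent-only controls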
HEK counter1: acts in parental HEK cells, KCC2 counter-screen | shares compounds with Cl transport mod | HEK293 parental cells, thallium flux FluoZin2, ouabain; baseline-ratio fluorescence slope, 10–20 s after thallium | AID 1716 | thallium flux rate (normalised fluorescence) at 10 µM | 3,700 compounds, 46% hits;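 active = thallium flux rate significantly above the same plate's solvent-only control wells, beyond their mean plus 3 SD; inconclusive = the two replicate wells gave conflicting results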
KCC2 ouabain: KCC2 (human) modulation, ouabain retest. HEK293-KCC2, thallium flux FluoZin2 fluorescence; bidirectional: low = inhibitor, high = activator. AID 1717. raw Tl+ flux slope (below DMSO = inhibition, above = activation) at 10 µM. 3,700 compounds, 48% hits. shares compounds with Cl transport mod;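 active = thallium flux slope beyond 3 SD from same-plate DMSO control mean in most replicates, usually higher, sometimes lower; inconclusive = repeat tests gave conflicting results; inactive = no significant difference from controls in most replicates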;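 note: slope of initial-normalized fluorescence between seconds 10 and 20 after thallium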
HEK293 Tl flux2: counter-screen for KCC2 modulators: effect in parental HEK293 cells | shares compounds with Cl transport mod | thallium flux FluoZin-2 fluorescence slope | thallium flux slope at 10 µM | 3,700 compounds, 33% hits;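 active = thallium flux slope above the same plate's solvent-control mean plus 3 SD in both duplicate wells; inconclusive = duplicate wells that disagreed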;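 note: run without ouabain in cells lacking the KCC2 cotransporter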
Each line names hits and unclear results; the compound was inactive in the other large screens (follow-up assays come after a bar, where shown).

C=CCN(CC=C)C(=O)COC(=O)c1ccc(Sc2ncn[nH]2)c([N+](=O)[O-])c1	none
O=C(Nc1nn[nH]n1)C12CC3CC(CC(C3)C1)C2	none (no result: Pf gametocyte)
C/C(=N\NC(=O)c1cc(Br)ccc1O)c1cccs1	Cl transport mod 15 | KCC2 sec1 inactive | KCC2 bumet counter 0.031 | KCC2 sec2 0.0431 | HEK counter1 0.0304 | KCC2 ouabain 0.0369 | HEK293 Tl flux2 0.0335
CC(c1ccccc1)n1c(-c2cccs2)nc2c(c(=O)c3ccccc3n2C)c1=O (stereo not given)	Cl transport mod -3.6 (no result: MT stabilizer, WT yeast gro inh) | KCC2 sec1 inactive | KCC2 bumet counter inactive | KCC2 sec2 inactive | HEK counter1 0.0057 | KCC2 ouabain inactive | HEK293 Tl flux2 inactive
O=S(=O)(Nc1nc2ccccc2nc1N1CCN(c2ccccc2F)CC1)c1ccc(Cl)cc1	none (no result: bCat nuc transl)
O=C(/C=C/c1ccc(F)cc1)NC(=S)N1CCOCC1	none (no result: Pf gametocyte)
CC(=O)N1CCCc2cc(S(=O)(=O)CCC(=O)N3CCN(c4cccc(C)c4)C(C)C3)ccc21 (stereo not given)	Cl transport mod -3.6 (no result: bCat nuc transl, Pf gametocyte) | KCC2 sec1 inactive | KCC2 bumet counter inactive | KCC2 sec2 inactive | HEK counter1 inactive | KCC2 ouabain inactive | HEK293 Tl flux2 inactive
C/C(=N/NC(=O)Cc1ccccc1)c1ccc(C)s1	none
Oc1ccccc1/C=N/NC(=S)NC1CC2C=CC1C2 (stereo not given)	Cl transport mod 18 (no result: MT stabilizer, WT yeast gro inh) | KCC2 sec1 inconclusive | KCC2 bumet counter 0.052 | KCC2 sec2 inactive | HEK counter1 0.025 | KCC2 ouabain inactive | HEK293 Tl flux2 0.014
COc1ccc(C2(C)NC(=O)N(CC(=O)Nc3ccc4c(c3)OCO4)C2=O)cc1OC (stereo not given)	none (no result: bCat nuc transl, Pf gametocyte)
CCCCN(CC)S(=O)(=O)c1ccc(C(=O)Nc2nnc(-c3ccccc3Cl)o2)cc1	none (no result: bCat nuc transl, Pf gametocyte, Cl transport mod)
COc1cccc(-c2cc(C(=O)N3CCc4ccccc4C3)no2)c1	Cl transport mod 3.37 (no result: Pf gametocyte) | KCC2 sec1 inactive | KCC2 bumet counter inactive | KCC2 sec2 inactive | HEK counter1 inactive | KCC2 ouabain inactive | HEK293 Tl flux2 inactive
Cc1c(/C=N/NC(=O)c2ccccc2O)c2ccccn2c1C(=O)c1ccc(F)cc1	Cl transport mod -3.8 | KCC2 sec1 inactive | KCC2 bumet counter inconclusive | KCC2 sec2 inactive | HEK counter1 inactive | KCC2 ouabain inactive | HEK293 Tl flux2 inactive
CCC(C)NS(=O)(=O)c1ccc(OC)c(Cl)c1Cl (stereo not given)	none (no result: Pf gametocyte)
O=C(CCn1c(=O)c2ccccc2n(Cc2ccccc2)c1=O)NC1CCN(Cc2ccccc2)CC1	none (no result: MT stabilizer, WT yeast gro inh)
Cc1cc(NC(=O)CSc2ccccc2)no1	none (no result: Pf gametocyte)
Cn1c(Cn2c(=O)sc3ccccc32)nnc1SCC(=O)NCCc1ccccc1	none (no result: Pf gametocyte)
CCOc1ccc(/C=N/NC(=O)c2cc(-c3cccn3C)n[nH]2)cc1	none
O=C(Nc1nnc(-c2cccs2)o1)c1cc(-c2ccccc2)nc2ccccc12	WT yeast gro inh 71, Cl transport mod 68 (no result: Pf gametocyte) | KCC2 sec1 0.016 | KCC2 bumet counter 0.078 | KCC2 sec2 inactive | HEK counter1 0.043 | KCC2 ouabain 0.061 | HEK293 Tl flux2 0.015
Cc1c(C(=O)NCc2ccccn2)oc2ccc(S(=O)(=O)N3CCOCC3)cc12	Cl transport mod 5.2 | KCC2 sec1 inactive | KCC2 bumet counter inconclusive | KCC2 sec2 inconclusive | HEK counter1 inactive | KCC2 ouabain inactive | HEK293 Tl flux2 inactive
CC1(C)C2CCC1(C)C1(C2)NC(=O)c2ccccc2O1 (stereo not given)	none
Brc1ccc(-c2csc(Nc3nc(-c4ccc(Br)cc4)cs3)n2)cc1	Cl transport mod 19 (no result: MT stabilizer, WT yeast gro inh, Pf gametocyte) | KCC2 sec1 inactive | KCC2 bumet counter 0.025 | KCC2 sec2 inactive | HEK counter1 0.014 | KCC2 ouabain inactive | HEK293 Tl flux2 0.012
CC1=NN(c2nc3ccccc3[nH]2)C(=O)C1Cc1ccccc1 (stereo not given)	Cl transport mod 8.6 (no result: MT stabilizer, WT yeast gro inh, Pf gametocyte) | KCC2 sec1 inactive | KCC2 bumet counter 0.016 | KCC2 sec2 inactive | HEK counter1 0.016 | KCC2 ouabain 0.027 | HEK293 Tl flux2 0.019
CCCCCn1c(N2CCN(c3cccc(Cl)c3)CC2)nc2c1c(=O)[nH]c(=O)n2C	none (no result: Pf gametocyte)
Cc1ccc2nc(N/C(=N/S(=O)(=O)c3ccc(F)cc3F)c3ccccc3)sc2c1	Cl transport mod 21.5 | KCC2 sec1 inactive | KCC2 bumet counter 0.00943 | KCC2 sec2 inactive | HEK counter1 0.00959 | KCC2 ouabain inactive | HEK293 Tl flux2 inconclusive
CCOC(=O)Cc1c(C)c2ccc(N(CC)CC)cc2oc1=O	none (no result: Pf gametocyte, Cl transport mod)
CCOc1[nH]n(-c2ccccc2)c(=O)c1C=Nc1ccc(F)cc1F	Cl transport mod 4.1 | KCC2 sec1 inactive | KCC2 bumet counter 0.01 | KCC2 sec2 inactive | HEK counter1 0.01 | KCC2 ouabain inconclusive | HEK293 Tl flux2 inconclusive
Cc1ccc(C(C)C)c(OCc2ccc(C(=O)N/N=C/c3ccc(C(=O)O)cc3)cc2)c1	none (no result: MT stabilizer, WT yeast gro inh)
CCc1ccc(Nc2nnc(SCc3cc(=O)n4ccsc4n3)s2)cc1	Cl transport mod -8.5 (no result: Pf gametocyte) | KCC2 sec1 inactive | KCC2 bumet counter inactive | KCC2 sec2 0.021 | HEK counter1 inactive | KCC2 ouabain 0.011 | HEK293 Tl flux2 inactive
O=C(NCCc1csc(-c2ccccc2)n1)c1cccs1	none (no result: Pf gametocyte, Cl transport mod) | KCC2 sec1 inactive | KCC2 bumet counter inactive | KCC2 sec2 0.023 | HEK counter1 inactive | KCC2 ouabain 0.014 | HEK293 Tl flux2 inactive
Cc1cc(/C=C2\SC(=O)N(C)C2=O)c(C)n1-c1ccc(O)cc1	none (no result: MT stabilizer, bCat nuc transl, WT yeast gro inh, Cl transport mod)
O=C(NNC1=C(C(=O)C(F)(F)F)CCC1)c1ccccc1O	none (no result: bCat nuc transl, Pf gametocyte)
CCn1cc(C2=NOC(C(=O)Nc3cc(C)nn3-c3ccccc3)C2)c(C)n1 (stereo not given)	Cl transport mod 4.55 | KCC2 sec1 inactive | KCC2 bumet counter inconclusive | KCC2 sec2 inactive | HEK counter1 inactive | KCC2 ouabain inactive | HEK293 Tl flux2 inactive
CCOc1ccc(NC(=S)NC(=O)c2c(Br)cnn2C)c([N+](=O)[O-])c1	none (no result: bCat nuc transl, Pf gametocyte)
S=C(N=Nc1ccccc1)NNc1ccccc1	Cl transport mod 23 (no result: Pf gametocyte) | KCC2 sec1 inactive | KCC2 bumet counter 0.018 | KCC2 sec2 0.039 | HEK counter1 0.019 | KCC2 ouabain 0.027 | HEK293 Tl flux2 0.024
